Sampled rows, rich in hits. Any-hit rate of the full collection: about 2.4%.
HMGR II inh: E. faecalis class II HMG-CoA reductase inhibition; purified E. faecalis HMGR, NADPH absorbance 340 nm kinetic; inhibition, % at 10 µM; 0.41% of 190,000 active; AID 1066;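 active means inhibition above a set limit, the median over all tested compounds plus 3 SD, cut at about 9.5% in these data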;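 further: enzyme runs in reverse so mevalonate oxidation gives rising NADPH absorbance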
TbHK1 inh: blocks Trypanosoma brucei hexokinase 1 activity; 0.11% of 220,000 active; inhibition, % at 10 µM; recombinant TbHK1, G6PDH-coupled NADH A340;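 active means inhibition of 50% or more in the single-dose primary screen; inactive means inhibition below 50%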
bCat nuc transl: alters nuclear translocation of beta-catenin in HeLa cells. immunofluorescence imaging. nuclear translocation activity, % at 5 µM. 0.3% of 190,000 active;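 active means nuclear translocation activity above 50% at 5 µM, with a well cell count of 50 or more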;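 further: per-cell ratio of nuclear to cytoplasmic median beta-catenin stain intensity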
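Test system: human HeLa cells, endogenous beta-catenin. Times: 24 h compound exposure, 37°C. Measured by: beta-catenin immunofluorescence imaging with DAPI.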
MT stabilizer: stabilizes microtubules in HeLa cells; HeLa tubulin immunostaining HCS, 24 h; share of cells brighter than vehicle mean+2SD; % tubulin-high responders, % at 10 µM; 0.83% of 200,000 active; AID 2205;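 active means plate Z-score above 3 for both tubulin-high and condensed-nucleus cell shares, with cell loss under 80%, at 10 µM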;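 further: anti alpha tubulin signal scored within the nucleus-defined area of each cell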
EP2 antag: inhibitors of human EP2 prostaglandin E2 receptor. P43116. C6 glioma cells expressing human EP2, cAMP TR-FRET; cells stimulated with saturating PGE2. inhibition, % at 25 µM. 0.52% of 260,000 active. AID 1422;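 active means percent inhibition above 40 after rounding to a whole number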;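 further: rat C6 glioma host cells with rolipram phosphodiesterase inhibitor present; the protocol text gives 20 µM as final concentration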
Target sequence (P43116 whole entry, looked up): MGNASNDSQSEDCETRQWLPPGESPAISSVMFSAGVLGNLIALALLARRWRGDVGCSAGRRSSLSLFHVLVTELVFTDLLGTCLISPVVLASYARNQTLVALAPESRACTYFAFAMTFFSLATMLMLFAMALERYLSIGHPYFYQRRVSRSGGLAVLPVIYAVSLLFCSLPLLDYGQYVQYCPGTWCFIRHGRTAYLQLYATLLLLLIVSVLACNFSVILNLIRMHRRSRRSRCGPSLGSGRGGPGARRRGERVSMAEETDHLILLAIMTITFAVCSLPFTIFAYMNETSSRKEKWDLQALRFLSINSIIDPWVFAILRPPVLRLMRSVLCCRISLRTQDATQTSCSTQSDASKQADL
EP2 mod: EP2 receptor (human) modulation; EP2-expressing cells, cAMP HTRF FRET, PGE2 co-stimulation; induction, % at 25 µM; 0.83% of 260,000 active;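 active means compounds whose cAMP rise, as percent of the full-agonist control response, exceeds 60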;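 further: rat C6 glioma line stably carrying human EP2 under a CMV promoter; the protocol text gives 20 µM as final concentration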
Each line names hits and unclear results; the compound was inactive in the other large screens; ! = not active in a repeat.

CC(Sc1cccc[n+]1[O-])C(=O)Nc1cccc([N+](=O)[O-])c1 (stereo not given)	none
COc1ccc2nc3cc(Cl)ccc3c(Nc3ccc(O)c(CN4CCN(C)CC4)c3)c2c1	EP2 antag 90 (no result: HMGR II inh, TbHK1 inh, bCat nuc transl, MT stabilizer)
COc1ccc(C2C(C(=O)Nc3cc(OC)c(OC)c(OC)c3)c3ccccc3C(=O)N2C)cc1 (stereo not given)	bCat nuc transl 73
CCCCn1c(NC(=O)c2ccccc2)nc2ccccc21	none
O=C1NC(=O)c2cc(S(=O)(=O)O)cc3cccc1c23	none (no result: HMGR II inh, TbHK1 inh, bCat nuc transl, MT stabilizer)
O=C1NC(=O)N(c2ccc(F)cc2)C(=O)/C1=C/c1ccco1	EP2 antag 53 (no result: HMGR II inh, TbHK1 inh, bCat nuc transl, MT stabilizer)
Cc1cccc2c1Sc1ccccc1CC2=O	EP2 mod 64
CN1CCCC1c1cccnc1 (stereo not given)	none (no result: HMGR II inh, TbHK1 inh, bCat nuc transl, MT stabilizer, EP2 mod)
O=c1c2c([N+](=O)[O-])cc([N+](=O)[O-])cc2sn1-c1ccc(Br)cc1	TbHK1 inh 92
CCOC(=O)C1=C(C)N(C)C(c2ccccc2)(C(F)(F)F)NC1=O (stereo not given)	EP2 antag 43 (no result: HMGR II inh, TbHK1 inh, bCat nuc transl, MT stabilizer)
COc1ccc(-c2nc(-c3ccc(O)cc3O)cs2)cc1OC	EP2 antag 82
COc1ccc2cc(C)c3nn(CC(=O)N(C(C)C)C(C)C)c(=O)n3c2c1	none (no result: HMGR II inh, TbHK1 inh, bCat nuc transl, MT stabilizer, EP2 antag)
O=C(OCCN1C(=O)c2ccccc2C1=O)c1ccccc1	none
Cc1nc(NC(=O)COC(=O)c2cc3c(s2)CCC(C)C3)c(Cl)cc1Cl (stereo not given)	none
COc1ccc(/C(C)=N/OC/C(O)=C(\C#N)c2nc3ccccc3[nH]2)cc1OC	MT stabilizer 16
Cc1cc(OCc2nc(-c3ccc(NC(=O)c4cccnc4)cc3)no2)ccc1Cl	none (no result: bCat nuc transl)
Nc1cc2nc3ccccc3oc-2cc1=O	EP2 antag 42 (no result: HMGR II inh, MT stabilizer)
Cc1nc2ccc(C(=O)N3c4ccccc4CC3C)cc2s1 (stereo not given)	MT stabilizer 19
COc1cc(OC)cc(C(=O)Nc2ccc(-c3nc4ccccc4o3)cc2)c1	EP2 antag 52
COc1ccc(S(=O)(=O)N2CC=C[C@@H]2C(=O)NC2CCCCC2)cc1	none (no result: HMGR II inh, TbHK1 inh, bCat nuc transl, MT stabilizer)
O=C(Nc1ccc(-c2nc3ccccc3o2)cc1)c1cccnc1	EP2 antag 58!
CCOC(=O)c1cnc(-n2nc(C)cc2C)nc1Nc1ccc(N(C)C)cc1	EP2 mod 62
COc1cccc(NC(=S)/C(=C(\[O-])c2ccc(OC(F)F)cc2)[n+]2ccccc2)c1	HMGR II inh 11
O=C(NNc1ncc(C(F)(F)F)cc1Cl)c1c(Cl)cccc1Cl	MT stabilizer 21 (no result: bCat nuc transl)
Cc1cccc2cc(C#N)c(N3CCC(C)CC3)nc12	EP2 mod 77 (no result: HMGR II inh, TbHK1 inh, bCat nuc transl, MT stabilizer)
COc1ccc(-n2cnc3sc4c(c3c2=O)CCCCC4)cc1	none (no result: HMGR II inh, TbHK1 inh, bCat nuc transl, MT stabilizer)
COC(=O)c1ccc(-c2nc3ccc(C)cc3o2)cc1	MT stabilizer 52
CCOc1ccc(S(=O)(=O)N2CCc3ccccc3C2)cc1	none
CCOC(=O)N1CCN(C(=O)c2ccccc2-c2ccccc2)CC1	MT stabilizer 32
CCN(Cc1ccccc1)C(c1cc2cc(C)ccc2[nH]c1=O)c1nnnn1CCOC (stereo not given)	none
COc1ccc(C2(C(F)(F)F)NC(=O)N(C)C(=O)N2C)cc1 (stereo not given)	none
Nc1c(Nc2ccc(F)cc2)sc2c(O)cc(=O)[nH]c12	none (no result: HMGR II inh, TbHK1 inh, bCat nuc transl, MT stabilizer)
COc1cccc(C2C=C(c3ccc(Br)s3)Nc3ncnn32)c1OC (stereo not given)	EP2 antag 112
CN1/C(=C/C=C(/C#N)C(N)=O)C(C)(C)c2ccccc21	MT stabilizer 20 (no result: bCat nuc transl)
Cc1cc(C)c2cc(CN(Cc3cccnc3)C(=O)Nc3ccc(Cl)cc3)c(=O)[nH]c2c1	none (no result: HMGR II inh, TbHK1 inh, bCat nuc transl, MT stabilizer)
CCn1ncc(CN(C)C(=O)c2cnn3c(C(F)F)cc(-c4ccc(C)cc4)nc23)c1C	none (no result: HMGR II inh, TbHK1 inh, bCat nuc transl, MT stabilizer)
CCOC(=O)CSc1ccc(C(=O)Nc2ccc(Cl)cc2)cn1	EP2 antag 41
CCc1ccc(CN(C)CC(=O)Nc2ccc3c(c2)CCC3)cc1	none
COC(=O)c1nnn(Cc2ccccc2)c1N	none
Cc1ccc(CN(C)CC(=O)Nc2ccc3c(c2)CCC3)cc1	HMGR II inh 14
O=C1CSC(c2cccc([N+](=O)[O-])c2)N1c1c(F)cccc1F (stereo not given)	MT stabilizer 10
COc1ccc(CNc2ncnc3c2[nH]c2cc(OC)c(OC)cc23)cc1	EP2 antag 54 (no result: HMGR II inh, MT stabilizer)
CCCCC(=O)Nc1nnc(C2=COCCO2)o1	HMGR II inh 18
CS(=O)(=O)N1CCN(c2ccc(NC(=O)c3cc(Cl)ccc3Cl)cc2)CC1	none (no result: HMGR II inh, TbHK1 inh, bCat nuc transl, MT stabilizer)
CCCN(CC1CCCO1)C(=O)c1cc(-c2c(C)nn(C)c2C)n[nH]1 (stereo not given)	none (no result: HMGR II inh, TbHK1 inh, bCat nuc transl, MT stabilizer)
CCOc1ccc(S(=O)(=O)N2c3ccccc3CC2C)cc1 (stereo not given)	bCat nuc transl 163, MT stabilizer 17
Clc1ccccc1-c1nnc2sc(-c3ccc4c(c3)OCO4)nn12	none
CC1CCCCN1C(=O)CN1CCC2(CC1)NC(=O)c1ccccc1O2 (stereo not given)	none (no result: HMGR II inh, TbHK1 inh, bCat nuc transl, MT stabilizer)
COc1ccc(/C=C/CN2CCc3c(nc(N4CCC(C)CC4)[nH]c3=O)C2)cc1	none (no result: HMGR II inh, TbHK1 inh, bCat nuc transl, MT stabilizer, EP2 antag)
COCCNC(=O)CN(C)S(=O)(=O)c1ccc(Br)cc1	none
CCc1c(C)sc2ncn3c(=O)n(CC(=O)NC4CCCC4)nc3c12	none (no result: HMGR II inh, TbHK1 inh, bCat nuc transl, MT stabilizer, EP2 antag)
Cn1c(=O)c2[nH]c(SCC(=O)NC3CCCCC3)nc2n(C)c1=O	none (no result: HMGR II inh, TbHK1 inh, bCat nuc transl, MT stabilizer)
O=C(COc1ccc(Cl)cc1)N(Cc1ccccc1)c1ccccn1	none
CCOc1ccccc1NC(=O)c1cc(C(=O)c2cc(Br)ccc2O)coc1=N	MT stabilizer 12 (no result: bCat nuc transl)
Fc1ccccc1COc1ccc2ccccc2c1CNc1nn[nH]n1	MT stabilizer 18
O=C(Nc1ccc(-c2noc(CCc3ccccc3)n2)cc1)c1cccnc1	EP2 antag 76
COCC(=O)N1CCCN(c2nc3c(C)cccc3cc2C#N)CC1	none
Cc1ccc(C(C)C)c(Oc2nnnn2-c2ccccc2)c1	MT stabilizer 32
COc1ccc(Cn2nnnc2C(c2cc3cc(C)cc(C)c3[nH]c2=O)N2CCc3ccccc32)cc1 (stereo not given)	none (no result: HMGR II inh, TbHK1 inh, bCat nuc transl, MT stabilizer)
COc1ccccc1N1CCN(C(=O)c2oc3ccc(Br)cc3c2C)CC1	MT stabilizer 15
CSc1ccccc1NC(=O)CN(C1CCCCC1)S(C)(=O)=O	none (no result: bCat nuc transl)
O=[N+]([O-])c1cc(Cc2cc([N+](=O)[O-])c3cccnc3c2O)c(O)c2ncccc12	EP2 antag 75 (no result: HMGR II inh, TbHK1 inh, bCat nuc transl, MT stabilizer)
Clc1ccccc1C1CC(c2ccccc2)=Nc2ccccc2N1 (stereo not given)	EP2 mod 62 (no result: HMGR II inh, MT stabilizer)
COc1ccc(NC(=O)c2ccc3c(c2)n(C)c(=O)n3C)cc1	HMGR II inh 21
O=C1C=C(Nc2ccc(O)cc2)CC(c2ccco2)C1 (stereo not given)	MT stabilizer 46
CCOC(=O)Cn1c(S(=O)(=O)Cc2ccc(F)cc2)nc(-c2ccccc2)c1-c1ccccc1	none (no result: bCat nuc transl)
